Measured values taken from ChEMBL document CHEMBL2331121, “Design, synthesis, and pharmacological characterization of N- and O-substituted 5,6,7,8-tetrahydro-4H-isoxazolo[4,5-d]azepin-3-ol analogues: novel 5-HT(2A)/5-HT(2C) receptor agonists with pro-cognitive properties” (J Med Chem, 2013).
The source made the active and inactive calls. No cut-off for these calls is given here.

Columns and labels:
[1] = molecular target: T1, 5-hydroxytryptamine receptor 2A (Homo sapiens, UniProt P28223); assay: Agonist activity at human 5HT2A receptor expressed in HEK293 cells assessed as accumulation of IP1 incubated for 1 hr at 37 degC followed by 15 mins at RT by TR-FRET assay; format: functional, cell-based
T1 sequence (P28223 whole entry): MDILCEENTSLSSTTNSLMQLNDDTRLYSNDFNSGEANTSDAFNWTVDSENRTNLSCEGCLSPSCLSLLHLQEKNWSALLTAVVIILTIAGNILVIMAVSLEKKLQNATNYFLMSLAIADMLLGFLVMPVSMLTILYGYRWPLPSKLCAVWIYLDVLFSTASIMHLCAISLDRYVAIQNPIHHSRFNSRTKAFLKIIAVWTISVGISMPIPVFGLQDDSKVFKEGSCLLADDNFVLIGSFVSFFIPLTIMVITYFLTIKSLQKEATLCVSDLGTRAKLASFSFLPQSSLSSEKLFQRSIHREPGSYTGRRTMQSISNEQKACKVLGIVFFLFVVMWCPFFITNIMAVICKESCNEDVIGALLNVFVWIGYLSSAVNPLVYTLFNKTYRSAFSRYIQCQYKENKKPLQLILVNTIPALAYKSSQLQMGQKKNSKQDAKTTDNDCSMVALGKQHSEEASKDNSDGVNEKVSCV

Homo sapiens = species: Homo sapiens; assay: Selectivity ratio of EC50 for human 5HT2C receptor to EC50 for M1 muscarinic receptor (unknown origin) by FLIPR assay
Mus musculus [2] = assay: Procognitive effect in C57Bl/6J mouse assessed as distance traveled in the familiar arm at 0.43 mg/kg, po administered 30 mins prior to acquisition trial measured after 24 hrs by Y-maze test (Rvb =31.5 +/- 2.9%); format: functional
Outline: (§1)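 Male C57Bl/6J mice aged 8 weeks, two-trial place recognition Y-maze. 3 min acquisition with two arms open; 24 h ITI; 3 min retention with all three arms open. Drug given po 30 min before acquisition, vehicle 10% HP-βCD. SB242084 2.1 mg/kg co-administered where stated; doses as free base. Readouts are % distance, arm entries and time in each arm. Familiar arms pooled; one-way ANOVA.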

[3] = molecular target: T2, 5-hydroxytryptamine receptor 2C (Homo sapiens, UniProt P28335); assay: Agonist activity at human 5HT2C receptor expressed in HEK293 cells assessed as accumulation of IP1 incubated for 1 hr at 37 degC followed by 15 mins at RT by TR-FRET assay; format: functional, cell-based
T2 sequence (P28335 whole entry): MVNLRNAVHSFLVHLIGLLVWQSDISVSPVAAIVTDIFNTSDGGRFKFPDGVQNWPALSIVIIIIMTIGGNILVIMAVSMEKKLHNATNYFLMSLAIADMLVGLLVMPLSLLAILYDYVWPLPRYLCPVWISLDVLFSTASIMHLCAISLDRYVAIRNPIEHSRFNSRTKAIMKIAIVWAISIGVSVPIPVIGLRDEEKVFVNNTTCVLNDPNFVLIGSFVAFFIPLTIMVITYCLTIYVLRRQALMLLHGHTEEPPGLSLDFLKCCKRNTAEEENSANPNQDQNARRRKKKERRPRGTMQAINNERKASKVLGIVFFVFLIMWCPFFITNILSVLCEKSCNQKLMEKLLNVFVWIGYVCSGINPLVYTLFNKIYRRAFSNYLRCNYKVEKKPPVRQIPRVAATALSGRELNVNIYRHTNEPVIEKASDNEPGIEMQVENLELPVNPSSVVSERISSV

Mus musculus [4] = assay: Procognitive effect in C57Bl/6J mouse assessed as time spent in familiar arm at 0.43 mg/kg, po administered 30 mins prior to acquisition trial measured after 24 hrs by Y-maze test; format: functional; outline: as §1
Mus musculus [5] = assay: Procognitive effect in C57Bl/6J mouse assessed as number of familiar arm entry at 0.43 mg/kg, po administered 30 mins prior to acquisition trial measured after 24 hrs by Y-maze test; format: functional; outline: as §1
[6] = molecular target: T2, 5-hydroxytryptamine receptor 2C; assay: Agonist activity at human 5HT2C receptor expressed in HEK293 cells assessed as induction of intracellular calcium release measured for 90 secs by fluorescence assay; format: functional, cell-based; details: read-out: EC50
[7] = molecular target: T2, 5-hydroxytryptamine receptor 2C; assay: Displacement of [3H]mesulergine from human 5HT2C receptor expressed in tsA201 cell membranes after 1 hr by scintillation counting analysis
Mus musculus [8] = assay: Procognitive effect in C57Bl/6J mouse assessed as distance traveled in the novel arm at 0.43 mg/kg, po administered 30 mins prior to acquisition trial measured after 24 hrs in presence of SB242084 (reference value: 37 +/-5.8%); format: functional; outline: as §1
[9] = molecular target: T3, 5-hydroxytryptamine receptor 2C (Rattus norvegicus) (UniProt P08909); assay: Displacement of [125I]-N-(p-I-Bn)-THAZ from 5HT2C receptor in rat midbrain membrane after 1 hr by scintillation counting analysis; format: cell membranes
T3 sequence (whole entry): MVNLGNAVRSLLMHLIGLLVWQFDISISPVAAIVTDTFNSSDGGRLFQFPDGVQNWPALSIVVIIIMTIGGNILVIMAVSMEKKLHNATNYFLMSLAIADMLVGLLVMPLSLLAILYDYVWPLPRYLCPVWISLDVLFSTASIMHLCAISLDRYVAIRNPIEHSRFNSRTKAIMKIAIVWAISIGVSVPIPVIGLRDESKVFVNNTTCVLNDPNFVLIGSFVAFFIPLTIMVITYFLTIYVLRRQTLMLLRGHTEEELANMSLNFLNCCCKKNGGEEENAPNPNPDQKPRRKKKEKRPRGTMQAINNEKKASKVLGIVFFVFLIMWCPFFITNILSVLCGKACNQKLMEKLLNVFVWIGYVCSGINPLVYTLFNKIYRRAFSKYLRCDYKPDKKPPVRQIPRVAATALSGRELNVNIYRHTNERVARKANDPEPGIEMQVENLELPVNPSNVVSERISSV

[10] = molecular target: T3, 5-hydroxytryptamine receptor 2C (Rattus norvegicus); assay: Displacement of [125I]-N-(p-I-Bn)-THAZ from 5HT2C receptor in rat hippocampal membrane after 1 hr by scintillation counting analysis; format: cell membranes; details: Hippocampus
[11] = molecular target: T4, 5-hydroxytryptamine receptor 2C (Homo sapiens) (UniProt P28335); assay: Agonist activity at human 5HT2C receptor expressed in HEK293 cells assessed as accumulation of IP1 incubated for 1 hr at 37 degC followed by 15 mins at RT by TR-FRET assay relative to 5HT; format: functional, cell-based
T4 sequence (whole entry): T2 sequence (P28335 whole entry)
Outline: (§2)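 Polyclonal HEK293 lines stably expressing human 5-HT2A (variant 1) or 5-HT2C (INI isoform), detached and suspended at 1 × 10⁷ cells/mL in HBSS with 20 mM HEPES, 1 mM CaCl₂, 1 mM MgCl₂, pH 7.4. Ligands in buffer with 40 mM LiCl. Incubated 1 h at 37 °C, then 15 min RT. IP1 read by HTRF 665/615 ratio. Triplicate, at least four times.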

Mus musculus [12] = assay: Procognitive effect in C57Bl/6J mouse assessed as number of novel arm entries at 0.43 mg/kg, po administered 30 mins prior to acquisition trial measured after 24 hrs by Y-maze test; format: functional; outline: as §1
[13] = molecular target: T3, 5-hydroxytryptamine receptor 2C (Rattus norvegicus); assay: Displacement of [125I]-N-(p-I-Bn)-THAZ from 5HT2C receptor in rat cerebellum membrane after 1 hr by scintillation counting analysis; format: cell membranes
[14] = molecular target: T5, 5-hydroxytryptamine receptor 2C (Rattus norvegicus, UniProt P08909); assay: (§3) Displacement of [125I]-N-(p-I-Bn)-THAZ from 5HT2C receptor in rat cerebral cortex membrane after 1 hr by scintillation counting analysis; format: cell membranes
T5 sequence (P08909 whole entry): T3 sequence (whole entry)

[15] = molecular target: T3, 5-hydroxytryptamine receptor 2C (Rattus norvegicus); assay: as §3; format: cell membranes
[16] = molecular target: T4, 5-hydroxytryptamine receptor 2C (Homo sapiens); assay: Ratio of EC50 for human 5HT2C receptor by calcium fiux-based fluorescence assay to […] accumulation-based TR-FRET assay; format: functional
[17] = molecular target: T1, 5-hydroxytryptamine receptor 2A; assay: Agonist activity at human 5HT2A receptor expressed in HEK293 cells assessed as accumulation of IP1 incubated for 1 hr at 37 degC followed by 15 mins at RT by TR-FRET assay relative to 5HT; format: functional, cell-based; outline: as §2
[18] = molecular target: T1, 5-hydroxytryptamine receptor 2A; assay: Agonist activity at human 5HT2A receptor expressed in HEK293 cells assessed as induction of intracellular calcium release measured for 90 secs by fluorescence assay; format: functional, cell-based; details: read-out: EC50
Mus musculus [19] = assay: Procognitive effect in C57BI/6J mouse assessed as time spent in familiar arm at 0.43 mg/kg, po administered 30 mins prior to acquisition trial measured after 24 hrs in presence of SB242084; format: functional; outline: as §1

How did the EC50 [1] turn out when `O=c1c2c(on1Cc1ccccc1)CCNCC2` was run?
The EC50 was 2400 nM.

What about the Ratio EC50 (Homo sapiens) of the same compound?
Its Ratio EC50 is 20.

What about the Activity (Mus musculus [2]) of the same compound?
The Activity was 29.8%.

And the EC50 [3]?
The EC50 was 1700 nM.

What about the Activity (Mus musculus [4]) of the same compound?
Its Activity is 30.6%.

And the Activity (Mus musculus [5])?
Its Activity is 30.8%.

What about the EC50 [6] of the same compound?
The EC50 was 420 nM.

And the Ki [7]?
Its Ki is 2300 nM.

And the Activity (Mus musculus [8])?
The Activity was 34.7%.

And the Activity [9]?
The Activity was “inactive”.

And the Activity [10]?
The Activity was “inactive”.

And the Emax [11]?
The Emax was 92%.

And the Activity (Mus musculus [12])?
The Activity was 38.5%.

And the Activity [13]?
Its Activity is “inactive”.

What about the Ki [14] of the same compound?
Its Ki is 724 nM.

What about the Activity [15] of the same compound?
Its Activity is “Dose-dependent effect”.

And the Ratio EC50 [16]?
Its Ratio EC50 is 2.

And the Emax [17]?
The Emax was 95%.

What about the EC50 [18] of the same compound?
The EC50 was 550 nM.

And the Activity (Mus musculus [19])?
Its Activity is 31.7%.
